1 compound from ChEMBL document CHEMBL1121409, “Mechanism of decomposition of N-hydroxyacetaminophen, a postulated toxic metabolite of acetaminophen” (J Med Chem, 1980) can be followed below.

Common to all, as to format: ADME
Data set [1] can be described thus: The compound was tested for half life in presence of phenol as additive (20 mM). In outline:
(§1)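 N-hydroxyacetaminophen at 1.5 mM initial, incubated at 37 °C in 0.2 M sodium phosphate pH 7.6, with each additive (20 mM) present before adding substrate. Aliquots were quenched in cold acetic acid (final pH ~3), or mixed with 10% FeCl3 in 0.9 M HCl and read at 540 nm. Remaining substrate was tracked by HPLC peak height (system A) or by the ferric assay. First-order disappearance gave the half-life.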

Data set [2] can be described thus: The compound was tested for half life in presence of cysteamine as additive (20 mM). The essentials: as §1
Data set [3] in a line: The compound was tested for half life in presence of dithionite as additive (20 mM). The essentials: as §1
Data set [4] in a line: The compound was tested for half life in presence of control. The essentials: as §1
A short description of data set [5]: The compound was tested for half life in presence of N-acetyl cysteine as additive (20 mM). The essentials:
as §1

Data set [6] can be described thus: The compound was tested for half life in presence of ascorbic acid as additive (20 mM). In outline: as §1
Data set [7] can be described thus: The compound was tested for half life in presence of cysteine as additive (20 mM). The essentials:
as §1

A short description of data set [8]: The compound was tested for half life in presence of cystamine as additive (20 mM). In outline:
as §1

A short description of data set [9]: The compound was tested for half life in presence of glycine as additive (20 mM). The essentials:
as §1

The nature of data set [10]: The compound was tested for half life in presence of lysine as additive (20 mM). In outline:
as §1

Data set [11] can be described thus: The compound was tested for half life in presence of acetaminophen as additive (20 mM). In outline:
as §1

A short description of data set [12]: The compound was tested for half life in presence of pyrogallol as additive (20 mM). In outline: as §1
The nature of data set [13]: The compound was tested for half life in presence of ethanol as additive (20 mM). In outline:
as §1

A short description of data set [14]: The compound was tested for half life in presence of salicylate as additive (20 mM). The essentials:
as §1

Data set [15] is described as follows: The compound was tested for half life in presence of methionine as additive (20 mM). In outline: as §1
Data set [16] can be described thus: The compound was tested for half life in presence of p-Nitrosophenol as additive (20 mM). The essentials:
as §1

A short description of data set [17]: The compound was tested for half life in presence of thiosulphate as additive (20 mM). In outline: as §1
The nature of data set [18]: The compound was tested for half life in presence of aspirin as additive (20 mM). The essentials:
as §1

SMILES strings stand for the structures.

The term half-life denotes how long it takes for the measured level to halve. In the case of `CC(=O)N(O)c1ccc(O)cc1`, the half-life was 14 min in data set [1]; 72 min in data set [2]; 24 min in data set [3]; 9.4 min in data set [4]; 68 min in data set [5]; 76 min in [6]. Moreover, the half-life amounted to 78 min in [7]; 43 min in data set [8]; 24 min in data set [9]; 23 min in data set [10]; 33 min in [11]; 60 min in [12]. The half-life in [13] stood at 6.7 min; in data set [14], 6.5 min; in data set [15], 31 min; in [16], 17 min; in data set [17], 31 min; in data set [18], 6.4 min.
